Experimental data as given in PMC3674249 (Nature Communications, 2013).
“Also recorded” adds a separate entry of the source.

How the values were obtained:
ChEH [1] = target: T1, ChEH (Homo sapiens, UniProt Q15125+Q9UBM7); assay: ChEH activity in whole MCF-7 cells; format: cell-based; details: for IC50 of ChEH inhibition, fold higher than DDA / ChEH inhibition (in words): MCF-7 cells
Summary of the method: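 Whole MCF-7 cells were grown in RPMI with 5% FBS. Conversion to [14C]-CT was resolved by TLC and quantified by densitometry. IC50 came from dose–response curves, as mean±s.e.m. of three independent experiments.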

ChEH [2] = details: microsomes from rat liver; cited from earlier work
ER = assay: ER-dependent transcriptional activity; format: cell-based, human; details: MELN cells; for inhibition of luciferase stimulation by E2 (ER antagonism): with 10 nM E2, Tam 1 μM
rat mEH = target: T2, rat mEH (Rattus norvegicus, UniProt P07687); assay: mEH activity assay; format: biochemical
T2 sequence (P07687 1-455): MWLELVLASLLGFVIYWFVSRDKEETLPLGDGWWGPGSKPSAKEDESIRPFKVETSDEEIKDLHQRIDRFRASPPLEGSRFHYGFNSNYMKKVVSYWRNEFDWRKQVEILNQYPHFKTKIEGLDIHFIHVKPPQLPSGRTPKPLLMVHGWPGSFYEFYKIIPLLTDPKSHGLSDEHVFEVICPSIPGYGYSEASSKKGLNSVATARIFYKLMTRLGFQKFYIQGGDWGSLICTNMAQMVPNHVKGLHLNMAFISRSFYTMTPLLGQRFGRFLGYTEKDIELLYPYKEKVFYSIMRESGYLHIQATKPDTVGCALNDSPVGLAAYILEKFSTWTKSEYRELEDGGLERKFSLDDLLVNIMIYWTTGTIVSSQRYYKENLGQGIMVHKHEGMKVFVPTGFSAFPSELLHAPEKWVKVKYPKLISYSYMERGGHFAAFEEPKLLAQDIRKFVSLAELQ

B16F10 melanoma tumours = B16F10 melanoma tumours implanted s.c. into immunocompetent mice; format: in vivo, mouse
Summary of the method: (§1)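 Female mice, 6–8 weeks old, held specific-pathogen-free after 2 weeks quarantine. Strains were C57BL/6 for B16F10 and BALB/c for TS/A. 35,000 exponentially growing cells in 150 μl PBS were implanted s.c. into the flank. Dosing was s.c. every 5 days from implantation day, with a s.c. vehicle control (n=10 per group). Survival was by Kaplan–Meier with log-rank test.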

ChEH [3] = target: T1, ChEH; assay: ChEH activity in human melanoma SK-Mel-28 cells; format: cell-based
B16F10 cells = assay: B16F10 cell differentiation in vitro; format: cell-based, mouse; details: 24 h
Human sEH = target: T3, Human sEH (Homo sapiens, UniProt P34913); assay: sEH activity assay; format: biochemical
T3 sequence (P34913 1-555): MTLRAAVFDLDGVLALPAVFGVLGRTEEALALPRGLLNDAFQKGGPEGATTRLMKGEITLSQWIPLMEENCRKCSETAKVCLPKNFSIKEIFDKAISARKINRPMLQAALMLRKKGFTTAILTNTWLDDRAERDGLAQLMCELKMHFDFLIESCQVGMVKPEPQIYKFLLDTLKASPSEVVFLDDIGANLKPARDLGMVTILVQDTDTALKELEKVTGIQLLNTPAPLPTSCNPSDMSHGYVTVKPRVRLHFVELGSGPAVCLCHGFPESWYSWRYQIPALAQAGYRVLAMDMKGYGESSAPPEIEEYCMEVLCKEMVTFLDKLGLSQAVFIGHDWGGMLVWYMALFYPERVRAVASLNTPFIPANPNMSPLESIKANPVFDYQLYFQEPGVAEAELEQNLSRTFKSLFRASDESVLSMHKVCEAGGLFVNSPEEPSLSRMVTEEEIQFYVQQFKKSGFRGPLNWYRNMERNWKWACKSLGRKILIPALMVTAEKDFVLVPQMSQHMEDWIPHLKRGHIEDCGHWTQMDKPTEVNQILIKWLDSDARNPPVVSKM

ChEH [4] = target: T4, ChEH (Mus musculus, UniProt O88455+P70245); assay: ChEH activity in murine melanoma B16F10 cells; format: cell-based
T4 sequence (P70245 1-230): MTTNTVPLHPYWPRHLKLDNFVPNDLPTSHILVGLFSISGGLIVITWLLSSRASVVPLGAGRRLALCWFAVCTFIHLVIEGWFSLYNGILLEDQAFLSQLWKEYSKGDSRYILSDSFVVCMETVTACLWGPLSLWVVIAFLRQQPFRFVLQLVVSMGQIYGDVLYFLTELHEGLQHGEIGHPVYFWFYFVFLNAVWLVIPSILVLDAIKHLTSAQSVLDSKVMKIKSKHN
T4 sequence (O88455 1-471): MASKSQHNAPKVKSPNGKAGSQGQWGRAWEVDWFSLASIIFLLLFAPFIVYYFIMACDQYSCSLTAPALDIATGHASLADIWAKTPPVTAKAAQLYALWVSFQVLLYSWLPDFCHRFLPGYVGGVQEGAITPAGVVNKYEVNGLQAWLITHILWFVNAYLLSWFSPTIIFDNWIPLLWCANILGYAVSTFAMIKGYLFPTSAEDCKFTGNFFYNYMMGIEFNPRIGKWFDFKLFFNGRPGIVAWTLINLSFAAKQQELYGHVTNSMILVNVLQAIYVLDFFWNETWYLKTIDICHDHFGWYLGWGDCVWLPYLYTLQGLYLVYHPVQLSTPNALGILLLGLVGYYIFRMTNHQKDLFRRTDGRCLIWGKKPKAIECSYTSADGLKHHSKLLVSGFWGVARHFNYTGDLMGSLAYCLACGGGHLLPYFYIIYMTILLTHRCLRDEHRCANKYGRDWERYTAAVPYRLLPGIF

TS/A mammary tumours = TS/A mammary tumours implanted s.c. into immunocompetent mice; format: in vivo, mouse
Summary of the method: as §1

ChEH [5] = target: T1, ChEH; assay: Modality of ChEH inhibition in MCF-7 cell extracts; format: biochemical; details: MCF-7 cell extracts, 0.5, 1 and 5 μM DDA; Km increased, Vmax unchanged
TS/A cells = assay: TS/A cell differentiation in vitro; format: cell-based, mouse; details: 24 h
ChEH [6] = target: T4, ChEH; assay: ChEH activity in murine mammary TSA cells; format: cell-based
mouse brain homogenate = assay: DDA neosynthesis assay; format: biochemical; details: 2 μM [14C]-5,6α-EC, His 0.5–200 μM, 37 °C, 10 min
[7] = B16F10, treated every 5 days from day of implantation, DDA 0.37 μg kg−1 s.c.
[8] = TS/A tumours, DDA 3.7 μg kg−1, 30 days

T1 sequence (Q15125 whole entry): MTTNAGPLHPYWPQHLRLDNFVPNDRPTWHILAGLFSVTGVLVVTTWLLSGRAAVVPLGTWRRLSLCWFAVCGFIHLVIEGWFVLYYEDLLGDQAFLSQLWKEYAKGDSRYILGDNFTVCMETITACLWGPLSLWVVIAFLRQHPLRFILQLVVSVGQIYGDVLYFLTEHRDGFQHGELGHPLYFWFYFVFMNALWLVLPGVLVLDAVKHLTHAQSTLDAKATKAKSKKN
T1 sequence (Q9UBM7 whole entry): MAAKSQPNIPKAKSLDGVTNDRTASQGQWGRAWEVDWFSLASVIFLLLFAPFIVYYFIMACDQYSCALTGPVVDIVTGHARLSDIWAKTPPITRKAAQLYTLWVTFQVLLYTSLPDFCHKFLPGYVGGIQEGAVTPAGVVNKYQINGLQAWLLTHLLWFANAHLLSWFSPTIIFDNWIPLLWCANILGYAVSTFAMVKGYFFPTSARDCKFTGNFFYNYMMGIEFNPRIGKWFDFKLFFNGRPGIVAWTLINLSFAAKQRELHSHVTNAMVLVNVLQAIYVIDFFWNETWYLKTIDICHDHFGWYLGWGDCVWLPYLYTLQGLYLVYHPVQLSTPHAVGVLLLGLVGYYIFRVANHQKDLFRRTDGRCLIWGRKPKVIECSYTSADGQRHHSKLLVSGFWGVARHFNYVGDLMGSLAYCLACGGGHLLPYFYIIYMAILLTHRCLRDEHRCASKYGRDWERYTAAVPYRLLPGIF

CC(C)CCC[C@@H](C)[C@H]1CC[C@H]2[C@@H]3C(=O)C=C4C[C@@H](O)CC[C@]4(C)[C@H]3CC[C@]12C [7-ketocholesterol]
IC50 (ChEH [1]): 5090 ± 1400 nM
IC50 of ChEH inhibition, fold higher than DDA (ChEH [1]): 42 fold
ChEH inhibition (in words) (ChEH [2]): inhibited ChEH in microsomes from rat liver

CC(C)CCC[C@@H](C)[C@H]1CC[C@H]2[C@@H]3C[C@@H](NCCc4c[nH]cn4)[C@@]4(O)C[C@@H](O)CC[C@]4(C)[C@H]3CC[C@]12C [DDA, 5α-Hydroxy-6β-[2-(1H-imidazol-4-yl)-ethylamino]-cholestan-3β-ol]
stimulation of luciferase expression (ER agonism) (ER; increasing concentrations, without E2): did not stimulate the expression of luciferase
inhibition of luciferase stimulation by E2 (ER antagonism) (ER): did not inhibit luciferase stimulation by 17β-estradiol
mEH inhibition (in words) (rat mEH): did not inhibit these enzymes; also recorded: not an inhibitor
survivors at day 50 (B16F10 melanoma tumours; [7]): 40%
tumour growth vs control (B16F10 melanoma tumours; [7]): significantly inhibited tumour growth
melanin production in tumour sections (Masson–Fontana) (B16F10 melanoma tumours; B16F10 tumours, DDA 3.7 μg kg−1, 23 days): increased production of melanin
intra-tumour immune cell infiltration (CD3, CD11c) (B16F10 melanoma tumours; B16F10 tumours, DDA 3.7 μg/kg, 23 days): increased infiltration of CD3^+ T lymphocytes and CD11c^+ dendritic cells
IC50 (ChEH [3]): 72 ± 15 nM
melanin content (B16F10 cells): increased in a concentration-dependent manner up to 2.5 μM DDA
tyrosinase activity (B16F10 cells): increased activity of tyrosinase
sEH inhibition (in words) (Human sEH): did not inhibit these enzymes; also recorded: not an inhibitor
IC50 (ChEH [4]): 252 ± 81 nM
MFGE8/lactadherin expression in tumour sections (immunohistochemistry) (TS/A mammary tumours; [8]): increased expression of milk fat globule (MFGE8)/lactadherin
neutral lipid droplets in tumour sections (ORO) (TS/A mammary tumours; [8]): increased accumulation of neutral lipid droplets
intra-tumour immune cell infiltration (CD3, CD11c) (TS/A mammary tumours; TS/A tumours, DDA 3.7 μg/kg, 30 days): increased infiltration of CD3^+ T lymphocytes and CD11c^+ dendritic cells
animal survival at day 50 (TS/A mammary tumours; TS/A, treated every 5 days from day of implantation, DDA 0.37 μg kg−1 s.c.): 60%
modality of ChEH inhibition (ChEH [5]): competitive
increase in ORO staining of neutral lipid droplets vs vehicle (TS/A cells; 1 μM DDA): 2.4 fold
increase in intracellular triglycerides vs vehicle (TS/A cells; 1 μM DDA): 7 fold
MFGE8/lactadherin (immunostaining, flow cytometry) (TS/A cells; 2.5 μM DDA): increased
increase in ORO staining of neutral lipid droplets vs vehicle (TS/A cells; 2.5 μM DDA): 3 fold
increase in intracellular triglycerides vs vehicle (TS/A cells; 2.5 μM DDA): 9 fold
IC50 (ChEH [1]): 120 ± 20 nM
IC50 (ChEH [6]): 284 ± 70 nM

C[C@H](CCCC(C)(C)O)[C@H]1CC[C@H]2[C@@H]3CC=C4C[C@@H](O)CC[C@]4(C)[C@H]3CC[C@]12C [Compound 25-OHCh]
ChEH inhibition (in words) (ChEH [1]): unable to inhibit ChEH
ChEH inhibition (in words) (ChEH [2]): did not inhibit ChEH

NCCc1c[nH]cn1 [His, histamine]
apparent Vmax of DDA formation (mouse brain homogenate): 0.12±0.04 pmol per mg protein per min

CC/C(=C(\c1ccccc1)c1ccc(OCCN(C)C)cc1)c1ccccc1 [Tam, Tamoxifen, reference compound]
inhibition of luciferase stimulation by E2 (ER antagonism) (ER): completely inhibited luciferase expression

CC(C)CCC[C@@H](C)[C@H]1CC[C@H]2[C@@H]3[C@H](O)C=C4C[C@@H](O)CC[C@]4(C)[C@H]3CC[C@]12C [Compound 7α-OHCh, 7α-hydroxycholesterol]
IC50 (ChEH [1]): 12000 ± 2900 nM
IC50 of ChEH inhibition, fold higher than DDA (ChEH [1]): 100 fold
ChEH inhibition (in words) (ChEH [2]): inhibited ChEH in microsomes from rat liver

CC(C)CCC[C@@H](C)[C@H]1CC[C@H]2[C@@H]3C[C@@H](n4cncc4CCN)[C@@]4(O)C[C@@H](O)CC[C@]4(C)[C@H]3CC[C@]12C [Compound C17, 5α-hydroxy-6β-[5-(2-amino-ethyl)-imidazol-1-yl]-cholestan-3β-ol]
ChEH inhibition (in words) (ChEH [3]; SK-Mel-28 cells): inactive against ChEH
ChEH inhibition (in words) (ChEH [4]; B16F10 cells): inactive against ChEH
ChEH inhibition (in words) (ChEH [1]): did not inhibit ChEH activity
ChEH inhibition (in words) (ChEH [6]; TSA cells): inactive against ChEH
